Results reported in ChEMBL document CHEMBL4665717, “New V1a receptor antagonist. Part 2. Identification and optimization of triazolobenzazepines” (Bioorg Med Chem Lett, 2020).

Assays:
[1] = target: T1, Vasopressin V1a receptor (Homo sapiens, UniProt P37288); test: Displacement of [3H]AVP from human V1a receptor expressed in […] cells at 10 uM by radioligand binding assay relative to control; type: cell-based
How it was run: (§1)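 Membranes from 1321N1 cells expressing human V1a or V2 receptor incubated with [3H]AVP and single test concentration. Nonspecific binding defined with 2 µM arginine-vasopressin.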
Target sequence in this assay (P37288 whole entry, looked up): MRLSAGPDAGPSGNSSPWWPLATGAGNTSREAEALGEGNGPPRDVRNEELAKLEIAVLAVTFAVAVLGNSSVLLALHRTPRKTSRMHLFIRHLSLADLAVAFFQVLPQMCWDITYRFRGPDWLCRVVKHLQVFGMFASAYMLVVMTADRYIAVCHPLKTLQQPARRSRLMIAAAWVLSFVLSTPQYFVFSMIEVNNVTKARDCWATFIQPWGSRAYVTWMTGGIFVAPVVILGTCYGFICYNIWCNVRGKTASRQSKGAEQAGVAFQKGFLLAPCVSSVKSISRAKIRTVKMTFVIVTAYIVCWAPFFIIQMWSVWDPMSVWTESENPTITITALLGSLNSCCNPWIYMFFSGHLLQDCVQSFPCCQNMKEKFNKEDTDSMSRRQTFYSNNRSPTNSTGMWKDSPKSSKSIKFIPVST

[2] = target: T1, Vasopressin V1a receptor; test: Inhibition of human V1a receptor expressed in human 1321N1 cells assessed as decrease in Arg8-vasopressin-stimulated calcium flux at 10 uM by fluorometric calcium assay relative to control; type: functional, cell-based
Target sequence in this assay (P37288 whole entry, looked up): as above

[3] = target: T1, Vasopressin V1a receptor; test: Displacement of [3H]AVP from human V1a receptor expressed in […] cells assessed as dissociation constant by radioligand binding assay; type: cell-based, 1321N1
How it was run: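 Membranes from 1321N1 cells expressing human V1a or V2 receptor incubated with [3H]AVP and increasing test compound concentrations. Nonspecific binding defined with 2 µM arginine-vasopressin for both receptors. IC50 taken from sigmoidal fit of displacement curves, then converted to Ki by Cheng-Prusoff.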
Target sequence in this assay (P37288 whole entry): as the sequence (P37288 whole entry, looked up) above

[4] = in vitro; conditions: Wistar, rat
[5] = target: T1, Vasopressin V1a receptor; test: Inhibition of human V1a receptor expressed in human 1321N1 cells assessed as decrease in Arg8-vasopressin-stimulated calcium flux by fluorometric calcium assay; type: functional, cell-based
How it was run: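 1321N1 cells expressing human V1a receptor stimulated with (Arg8)-vasopressin. Intracellular Ca2+ change measured. IC50 values averaged from at least three independent measurements.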
Target sequence in this assay (P37288 whole entry): as the sequence (P37288 whole entry, looked up) above

[6] = in vitro; conditions: NMRI, mouse
[7] = in vitro; conditions: human
[8] = Apparent permeability across apical to basolateral side in vinblastine-treated human Caco-2 cells at 10 uM by HPLC-UV analysis
[9] = tested on: P-glycoprotein; test: Efflux ratio of Apparent permeability across apical to basolateral side in human Caco-2 cells expressing P-glycoprotein at 10 uM by HPLC-UV analysis
[10] = Apparent permeability across apical to basolateral side in vinblastine-treated human Caco-2 cells at 1 uM by HPLC-UV analysis; type: ADME
How it was run: (§2)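 Bidirectional transport across VB-Caco-2 monolayers with test compound at 1 or 10 µM. Apparent permeability A→B reported, with PDR from the two directions.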

[11] = tested on: P-glycoprotein; test: Efflux ratio of Apparent permeability across apical to basolateral side in vinblastine-treated human Caco-2 cells expressing P-glycoprotein at 1 uM by HPLC-UV analysis; type: ADME; how it was run: as §2
[12] = target: T2, Vasopressin V2 receptor (Homo sapiens, UniProt P30518); test: Displacement of [3H]AVP from human […] receptor expressed in […] cells at 1 uM by radioligand binding assay relative to control; type: cell-based; conditions: 1321N1; how it was run: as §1
[13] = organism: Mus musculus; test: animal or person; conditions: ip, 1 h, read-out: INH
[14] = target: T2, Vasopressin V2 receptor; test: Displacement of [3H]AVP from human V2a receptor expressed in 1132N1 cells assessed as dissociation constant by radioligand binding assay
[15] = tested on: Mus musculus; test: Anti-depression activity in mouse assessed as inhibition of oxytocin-induced scratching at 30 mg/kg, po administered before oxytocin stimulation and measured after 1 hr

T2 sequence (P30518 whole entry): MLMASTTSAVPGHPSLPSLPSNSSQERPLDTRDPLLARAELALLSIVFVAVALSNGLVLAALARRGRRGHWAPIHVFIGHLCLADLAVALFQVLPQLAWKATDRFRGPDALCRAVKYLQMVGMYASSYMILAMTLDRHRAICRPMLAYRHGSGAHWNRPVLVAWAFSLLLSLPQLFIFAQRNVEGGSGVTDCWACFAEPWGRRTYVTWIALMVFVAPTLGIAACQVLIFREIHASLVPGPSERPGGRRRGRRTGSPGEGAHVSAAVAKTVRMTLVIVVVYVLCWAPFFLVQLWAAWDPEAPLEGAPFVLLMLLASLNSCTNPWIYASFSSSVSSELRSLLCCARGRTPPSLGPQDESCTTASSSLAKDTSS

inhibition [2] [%]	Ki [3] [nM]	microsomal CLint at 1 µM ([4]; liver microsomes) [µL/min/mg]	IC50 [5] [nM]	microsomal CLint at 1 µM ([6]; liver microsomes) [µL/min/mg]	microsomal CLint at 1 µM ([7]; liver microsomes) [µL/min/mg]	Structure (SMILES)	other results
< 50						Cc1ccc(S(=O)(=O)N2CCC(c3nnc4n3-c3ccc(Cl)cc3CC4)CC2)cc1	inhibition ([1]; 1321N1, filed as antagonist): 42%
43	2400					CC(=O)N1c2cc(Cl)ccc2-n2c(C3CCN(c4ccccn4)CC3)nnc2C1(C)C	
	1.4	404	260	132	80	O=C(C1CCN(c2ccccn2)CC1)N1CCNc2cc(Cl)ccc21	Papp A→B at 10 µM [8]: 48 ×10⁻⁶ cm/s; efflux ratio at 10 µM [9]: 0.7
< 50	260					Clc1ccc2c(c1)C1CC1c1nnc(C3CCN(c4ccccn4)CC3)n1-2 (configuration not stated)	
40	700	39		115	8	COc1nc2cc(Cl)ccc2n2c(C3CCN(c4ccccn4)CC3)nnc12	Papp A→B at 1 µM [10]: 28 ×10⁻⁶ cm/s; efflux ratio at 1 µM [11]: 0.8
	0.6	110	1.3	90	9	Brc1ccc2c(c1)CCCc1nnc([C@H]3CC[C@H](Oc4ccccn4)CC3)n1-2	Papp A→B at 10 µM [8]: 29 ×10⁻⁶ cm/s; efflux ratio at 10 µM [9]: 0.9
< 50	180					Clc1ccc2c(c1)C1CC1c1nnc([C@H]3CC[C@@H](Oc4ccccn4)CC3)n1-2 (some centres not stated)	
< 50						O=S(=O)(c1ccccn1)N1CCC(c2nnc3n2-c2ccc(Cl)cc2CC3)CC1	inhibition ([1]; 1321N1): 19%
	15	130	117	163	12	c1ccc(N2CCC(c3nnc4n3-c3ccccc3CCC4)CC2)nc1	
< 50						NC1Cc2cc(Cl)ccc2-n2c1nnc2C1CCN(c2ccccn2)CC1 (configuration not stated)	inhibition ([1]; 1321N1): 34%
	28	72	220	373	81	COC(=O)CC1Cc2cc(Cl)ccc2-n2c1nnc2[C@H]1CC[C@H](Oc2ccccn2)CC1 (some centres not stated)	
11	5200					Clc1ccc2c(c1)nc1[nH]nc(C3CCN(c4ccccn4)CC3)n12	
	0.45	121	2.7	115	27	C#Cc1ccc2c(c1)CCCc1nnc(C3CCN(c4ccccn4)CC3)n1-2	
	9	12	70	15	3	Clc1ccc2c(c1)CCc1nnc([C@H]3CC[C@H](Oc4ccccn4)CC3)n1-2	inhibition [12]: 13%; inhibition in vivo at 10 mg/kg [13]: 66%
	0.7	111	13	50	8	Brc1ccc2c(c1)CCCc1nnc(C3CCN(c4ccccn4)CC3)n1-2	Papp A→B at 10 µM [8]: 46 ×10⁻⁶ cm/s; efflux ratio at 10 µM [9]: 0.8
	0.8	124	1	94	7	Clc1ccc2c(c1)CCCc1nnc([C@H]3CC[C@H](Oc4ccccn4)CC3)n1-2	Ki [14]: 560 nM; inhibition in vivo at 30 mg/kg [15]: 94%
< 50						O=S(=O)(c1ccc(F)cc1)N1CCC(c2nnc3n2-c2ccc(Cl)cc2CC3)CC1	inhibition ([1]; 1321N1): 36%
	71	32	1400	36	0.3	Clc1ccc2c(c1)CCc1nnc(C3CCN(c4ccccn4)CC3)n1-2	Papp A→B at 10 µM [8]: 51 ×10⁻⁶ cm/s; efflux ratio at 10 µM [9]: 0.8
28	800					CC1(C)Nc2cc(Cl)ccc2-n2c(C3CCN(c4ccccn4)CC3)nnc21	
0						O=c1[nH]c2cc(Cl)ccc2n2c(C3CCN(c4ccccn4)CC3)nnc12	inhibition ([1]; 1321N1): 3%
8						Clc1ccc2nc3[nH]nc(C4CCN(c5ccccn5)CC4)n3c2c1	inhibition ([1]; 1321N1): 27%
< 50						CC(C)(C)OC(=O)NC1Cc2cc(Cl)ccc2-n2c(C3CCN(c4ccccn4)CC3)nnc21 (configuration not stated)	inhibition ([1]; 1321N1): 25%
	1.4	196	3.2	116	19	Clc1ccc2c(c1)CCCc1nnc(C3CCN(c4ccccn4)CC3)n1-2	Papp A→B at 1 µM [10]: 37 ×10⁻⁶ cm/s; efflux ratio at 1 µM [11]: 1.1
	15	163	252	170	31	CCc1ccc2c(c1)CCCc1nnc(C3CCN(c4ccccn4)CC3)n1-2	

More lines, now with the values behind:

Structure (SMILES)	inhibition [2] [%]	Ki [3] [nM]	microsomal CLint at 1 µM ([4]; liver microsomes) [µL/min/mg]	IC50 [5] [nM]	microsomal CLint at 1 µM ([6]; liver microsomes) [µL/min/mg]	microsomal CLint at 1 µM ([7]; liver microsomes) [µL/min/mg]	other results
Cc1cc([C@H]2CC[C@H](c3nnc4n3-c3ccc(Cl)cc3C3CC43)CC2)no1 (mixture of isomers)		100	1	500	3	0.3	
Cc1cc([C@H]2CC[C@H](c3nnc4n3-c3ccc(Cl)cc3[C@H]3C[C@@H]43)CC2)no1		55		635			
Cc1cc([C@H]2CC[C@H](c3nnc4n3-c3ccc(Br)cc3CCC4)CC2)no1		0.6	76	1.7	36	3	
Cc1cc([C@H]2CC[C@H](c3nnc4n3-c3ccc(Cl)cc3CC4)CC2)no1		13	13	100	13	0.3	inhibition [12]: 9%; inhibition in vivo at 10 mg/kg [13]: 45%
Cc1nnc2n1-c1ccc(Cl)cc1CC2	< 50						inhibition ([1]; 1321N1): 9%
Clc1ccc2c(c1)CCc1nnc(C3CCCCC3)n1-2	< 50						inhibition ([1]; 1321N1): 35%
Cc1ccccc1N1CCN(C(=O)N2C[C@@H](C(=O)N3CCCC3)Cc3cc(Cl)ccc32)CC1		0.6	170	2.4	235	72	Papp A→B at 1 µM [10]: 10 ×10⁻⁶ cm/s; efflux ratio at 1 µM [11]: 1.3
Clc1ccc2c(c1)CCc1nnc(C3CCNCC3)n1-2	< 50						inhibition ([1]; 1321N1): 14%
Cc1cc([C@H]2CC[C@H](c3nnc4n3-c3ccccc3CCC4)CC2)no1		1.6	125	25	114	0.4	
c1ccc(O[C@H]2CC[C@H](c3nnc4n3-c3ccccc3CCC4)CC2)nc1		2.3	231	20	188	8	
O=S(=O)(c1ccc2c(c1)CCO2)N1CCC(c2nnc3n2-c2ccc(Cl)cc2CC3)CC1	< 50						inhibition ([1]; 1321N1, filed as antagonist): 43%
CN1Cc2cc(Cl)ccc2-n2c(nnc2[C@H]2CC[C@H](Oc3ccccn3)CC2)C1 [BALOVAPTAN]				3			microsomal CLint at 1 µM ([4]; microsomes): 22 µL/min/mg; Papp A→B at 1 µM [10]: 43 ×10⁻⁶ cm/s; microsomal CLint at 1 µM ([6]; microsomes): 17 µL/min/mg; microsomal CLint at 1 µM ([7]; microsomes): 0.5 µL/min/mg; efflux ratio at 1 µM [11]: 1.1; inhibition in vivo at 30 mg/kg [15]: 80%
COC(=O)C12CC1c1cc(Cl)ccc1-n1c2nnc1[C@H]1CC[C@H](Oc2ccccn2)CC1 (some centres not stated)	< 50	400					
Cc1cc([C@H]2CC[C@H](c3nnc4n3-c3ccc(Cl)cc3CCC4)CC2)no1		0.7	83	2.2	38	1	
Cc1cc([C@H]2CC[C@H](c3nnc4n3-c3ccc(Cl)cc3[C@@H]3C[C@H]43)CC2)no1	< 50	570					
CC(C)(C)OC(=O)N1CCC(c2nnc3n2-c2ccc(Cl)cc2CC3)CC1	< 50						inhibition ([1]; 1321N1): 37%
